Data as given in publication PMC8355823 (Toxicology Reports, 2021).
pEC50, pIC50: −log10 of the molar value. Like-named read-outs stand apart in the source and are kept apart here.

Key:
[1] = tested on: ES-D3 embryoid bodies; assay: Embryoid body; type: cell-based, murine; settings: Mus musculus, read-out: EB area (EC50); day 7
How it was run: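 Differentiation run without LIF. Hanging drops kept 3 days, then EBs moved to exposure medium for 2 days, then placed singly in 24-well plates with exposure medium. On differentiation day 7, each EB was imaged by bright field at 4x and its border traced to give area. Mean area of 24 EBs per condition was used. EC50 taken from an exponential concentration-response fit with 90% BMCL-BMCU.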

[2] = tested on: rats; settings: cited from earlier work
[3] = tested on: zebrafish; settings: cited from earlier work
[4] = tested on: ES-D3 embryoid bodies; assay: Total protein measurements of EBs; type: cell-based, murine; settings: Mus musculus, 168 h, read-out: Protein level (EC50); day 7
How it was run: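 Differentiation run without LIF. Hanging drops kept 3 days, then exposure to test compound during EB culture. On differentiation day 7, 24 EBs per condition were pooled, dissociated at 37 °C for 3 min, washed in PBS and permeabilised in 1% Triton X-100 for 5 min. Protein measured by Micro BCA in triplicate. EC50 taken from an exponential concentration-response fit with 90% BMCL-BMCU.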

[5] = tested on: ES-D3 cells; assay: Cell viability assay; type: cell-based, murine; settings: Mus musculus, 120 h, read-out: Viability (IC50)
How it was run: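 ES-D3 cells plated at 500/well in LIF-containing medium and settled 2 h at 37 °C, 5% CO2. Exposed in six replicates to test compound, 0.25% DMSO vehicle, or penicillin G and 5-fluorouracil controls. Medium renewed at the same final concentrations after 3 days, then 2 more days. CellTiter-Blue added for 2 h; fluorescence read at 544/590 nm and expressed as % of DMSO. n = 3 experiments. IC50 taken from an exponential concentration-response fit with 90% BMCL-BMCU.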

[6] = tested on: rabbits; settings: cited from earlier work
[7] = tested on: ES-D3 embryoid bodies; assay: Gene expression analysis; type: cell-based, murine; settings: after 24 h exposure, day 4
How it was run: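 EBs differentiated to day 4 with 24 h exposure to test compound or 0.25% DMSO. 7–8 EB samples from two independent experiments. RNA isolated with a DNase step; quality accepted at 260/280 of 1.9–2.2 and RIN >8.2. TaqMan real-time PCR: 95 °C for 20 s, then 40 cycles of 95 °C 3 s and 60 °C 30 s. Values by ΔΔCt against mean Hprt1/Gusb/Polr2a. One-way ANOVA with Sidak test (p < 0.05) versus control.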

Q: What does the source list for `CCOP(=S)(OCC)Oc1nc(Cl)c(Cl)cc1Cl` [Chlorpyrifos]?
A: pEC50 [1]: 3.86; Degenerated neurons in the cerebellum of the offspring ([2]; exposure of pregnant rats): increased degenerated neurons; Numbers of Purkinje cells in the offspring ([2]; exposure of pregnant rats): reduced numbers of Purkinje cells; Psychobiological development ([2]; neonatal rats, dams exposed to 1 mg/kg per os): delay in psychobiological development; Acetylcholine esterase (AChE) ([2]; neonatal rats): reductions; Muscarinic receptors ([2]; neonatal rats): dose-dependent decrease; Malformations ([2]; rats, maternally toxic doses of 25 mg/kg per day): multiple malformations; Cardiac-related developmental defects ([3]; zebrafish): pericardial oedema; pEC50 [4]: 4.04; pIC50 [5]: 4.07

Q: With `CCOC(=O)CC(SP(=S)(OC)OC)C(=O)OCC` (stereo not shown) [Malathion, malathion] as the compound, how does the pEC50 [1] read?
A: 4.14

Q: What about the Cardiac-related developmental defects ([3]; zebrafish) of the same compound?
A: bradycardia and a reduced heart rate

Q: And the Fetotoxicity and teratogenicity [6]?
A: neither fetotoxic nor teratogenic

Q: And the pEC50 [4]?
A: 4.10

Q: And the pIC50 [5]?
A: 4.31

Q: With `O=P(Oc1ccccc1)(Oc1ccccc1)Oc1ccccc1` [Triphenyl phosphate, triphenyl phosphate] as the compound, how does the pEC50 [1] read?
A: 3.92

Q: What about the Fetotoxicity and teratogenicity ([2]; rats) of the same compound?
A: neither fetotoxic nor teratogenic

Q: And the Cardiac-related developmental defects ([3]; zebrafish model)?
A: impaired cardiac looping and function

Q: What about the Cardiac effects ([3]; zebrafish) of the same compound?
A: impairments in cardiac looping and function defects

Q: And the pEC50 [4]?
A: 3.97

Q: And the “Myh6 gene expression (late cardiomyocyte differentiation marker)” value [7]?
A: not expressed yet

Q: What about the pIC50 [5] of the same compound?
A: 4.21
